Measurements taken from ChEMBL document CHEMBL5500359, “Identification of a new bisindolinone arresting IGROV1 cells proliferation” (Eur J Med Chem, 2024).

Experiments:
[1] = system: Panel NCI-60 (60 carcinoma cell lines); assay: Cytostatic activity against human Panel NCI-60 (60 carcinoma cell lines) incubated for 48 hrs by SRB assay; type: functional
Outline: (§1)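 NCI-60 five-concentration screen: lines seeded 5×10^3–4×10^4 cells/well depending on line; compound diluted in fresh medium at scalar concentrations 0–100 or 0–1000 μM; 48 h exposure, in situ fixation, sulforhodamine B protein staining, optical density read; GI50, TGI and LC50 per NCI procedures; panel mean = mean graph midpoint.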

[2] = system: Breast cancer cell line; assay: Cytostatic activity against human Breast cancer cells incubated for 48 hrs by SRB assay; type: functional; outline: as §1
[3] = system: Renal cancer cell line; assay: Cytostatic activity against human Renal cancer cells incubated for 48 hrs by SRB assay; type: functional; outline: as §1
[4] = system: Ovarian cancer cell line; assay: Cytostatic activity against human Ovarian cancer cells incubated for 48 hrs by SRB assay; type: functional; outline: as §1
[5] = system: Melanoma cell line; assay: […] against human Melanoma cells incubated for 48 hrs by SRB assay; type: functional; settings: read-out: LC50 (the source's name)
Outline: (§2)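 NCI DTP five-concentration screen. Cells were seeded at 5 × 10³–4 × 10⁴ cells/well, depending on the line. Compounds were diluted in fresh medium and added at scalar concentrations over 0–1000 µM or 0–100 µM. After 48 h the cells were fixed in situ, stained with sulforhodamine B, and optical density was read. GI50, TGI and LC50 were derived by NCI procedures, and the panel mean is the mean graph midpoint.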

[6] = system: CNS carcinoma cell; assay: Cytostatic activity against human CNS carcinoma cells incubated for 48 hrs by SRB assay; type: functional; outline: as §1
[7] = system: Colon carcinoma cell; assay: Cytostatic activity against human Colon carcinoma cells incubated for 48 hrs by SRB assay; type: functional; outline: as §1
[8] = Cytostatic activity against human Leukemia cancer cells incubated for 48 hrs by SRB assay; type: functional, Leukemia cell; outline: as §1
[9] = system: Panel NCI-60 (60 carcinoma cell lines); assay: Cell growth inhibition of human Panel NCI-60 (60 carcinoma cell lines) incubated for 48 hrs by SRB assay; type: functional; outline: as §1
[10] = system: Breast cancer cell line; assay: Cell growth inhibition of human Breast cancer cells incubated for 48 hrs by SRB assay; type: functional; settings: read-out: LC50 (the source's name); outline: as §2
[11] = system: Prostatic carcinoma cell; assay: Cell growth inhibition of human Prostate carcinoma cells incubated for 48 hrs by SRB assay; type: functional; outline: as §1
[12] = system: Renal cancer cell line; assay: Cell growth inhibition of human Renal cancer cells incubated for 48 hrs by SRB assay; type: functional; outline: as §1
[13] = system: Melanoma cell line; assay: Cell growth inhibition of human Melanoma cells incubated for 48 hrs by SRB assay; type: functional; outline: as §1
[14] = system: CNS carcinoma cell; assay: Cell growth inhibition of human CNS carcinoma cells incubated for 48 hrs by SRB assay; type: functional; outline: as §1
[15] = Cell growth inhibition of human Leukemia cancer cells incubated for 48 hrs by SRB assay; type: functional; outline: as §1
[16] = system: NSCLC; assay: Cell growth inhibition of human NSCLC cells incubated for 48 hrs by SRB assay; type: functional; outline: as §1
[17] = system: Colon carcinoma cell; assay: Cytotoxicity against human Colon carcinoma cells incubated for 48 hrs by SRB assay; type: functional; outline: as §1
[18] = Cytotoxicity against human Leukemia cancer cells incubated for 48 hrs by SRB assay; type: functional; settings: Leukemia cell, read-out: LC50 (the source's name); outline: as §2
[19] = system: Ovarian cancer cell line; assay: Cytotoxicity against human Ovarian cancer cells incubated for 48 hrs by SRB assay; type: functional; outline: as §1
[20] = system: Breast cancer cell line; assay: Cytotoxicity against human Breast cancer cells incubated for 48 hrs by SRB assay; type: functional; outline: as §1

SMILES	GI [1] [µM]	TGI [2] [µM]	GI [3] [µM]	TGI [4] [µM]	CC50 [5] [µM]	GI [6] [µM]	TGI [7] [µM]	GI [8] [µM]	GI50 [9] [µM]	CC50 [10] [µM]	GI [11] [µM]	GI50 [12] [µM]	GI [13] [µM]	GI50 [14] [µM]	GI50 [15] [µM]	GI [16] [µM]	GI [17] [µM]	CC50 [18] [µM]	GI [19] [µM]	GI [20] [µM]
COc1ccc(OC)c2c1NC(=O)/C2=C/c1cccc(/C=C2/C(=O)Nc3c(OC)ccc(OC)c32)c1	72.44	81.3	81.28	69.2	61.7	100	63.1	95.5	5.89	5.37	5.89	7.08	7.24	4.68	2.69	9.33	–	–	–	–
COc1ccc2c(c1)/C(=C\c1cc(C(C)(C)C)cc(/C=C3/C(=O)N(C)c4ccc(OC)cc43)c1O)C(=O)N2C	6.61	6.17	8.32	7.24	3.98	4.9	4.79	20.42	2.24	2.24	3.09	2.51	1.86	1.91	2.82	2.34	16.98	100	28.18	36.31
Cc1cc2c(cc1O)/C(=C\c1cc(C(C)(C)C)cc(C=O)c1O)C(=O)N2	8.91	14.8	11.48	9.55	5.75	10	11.5	3.72	1.91	1.82	0.87	2.57	1.78	1.2	0.68	3.47	38.02	81.3	56.23	77.62
CC[C@]1(O)C[C@H]2CN(CCc3c([nH]c4ccccc34)[C@@](C(=O)OC)(c3cc4c(cc3OC)N(C=O)[C@H]3[C@@](O)(C(=O)OC)[C@H](OC(C)=O)[C@]5(CC)C=CCN6CC[C@]43[C@@H]65)C2)C1 [VINCRISTINE]	–	–	–	–	–	–	–	–	0.2	0.32	0.13	0.32	0.16	0.13	0.1	0.25	–	–	–	–
COc1cc2c(c(OC)c1OC)/C(=C\c1ccc3ccc4ccc(/C=C5/C(=O)Nc6cc(OC)c(OC)c(OC)c65)nc4c3n1)C(=O)N2	70.79	64.6	74.13	93.3	85.1	67.61	5.23	–	12.9	10	3.39	26.3	18.62	13.8	4.27	14.45	–	–	–	–
O=C1Nc2ccc(F)cc2/C1=C\c1cccc(/C=C2/C(=O)Nc3ccc(F)cc32)c1	4.47	–	3.47	–	10.2	3.24	–	9.77	1.62	9.33	1.48	1.58	1.58	1.35	1.66	1.82	9.33	7.41	32.4	–
CC(C)(C)c1cc(/C=C2/C(=O)Nc3cccc(F)c32)c(O)c(/C=C2/C(=O)Nc3cccc(F)c32)c1	6.46	8.51	7.24	5.89	5.5	6.46	6.46	4.79	2.14	2.04	2.75	2.45	2.29	2.09	1.58	2.14	16.98	22.9	15.49	33.88
O=C1Nc2cccc(F)c2/C1=C\c1cccc(/C=C2/C(=O)Nc3cccc(F)c32)c1	5.13	6.17	4.17	7.59	3.72	4.27	3.31	6.92	1.91	2	2.14	1.86	1.7	1.82	1.23	2.4	6.76	100	33.88	16.98
COc1cc2c(/C=C3/C(=O)N(C)c4cc5c(cc43)/C(=C\c3c(Cl)[nH]c4cc(C)c(OC)cc34)C(=O)N5C)c(Cl)[nH]c2cc1C	7.59	10	7.24	10.7	6.46	7.76	4.17	5.37	2.04	24.6	1.82	1.95	2.34	1.82	1.2	2.19	9.77	42.7	45.71	33.11
COc1cc2c(cc1C)NC(=O)/C2=C/c1ccc2ccc3ccc(/C=C4/C(=O)Nc5cc(C)c(OC)cc54)nc3c2n1	26.3	25.7	29.51	38.9	17.8	40.74	10.2	22.91	5.13	3.98	2.95	6.31	6.03	8.51	2.51	6.76	46.77	–	77.62	–
CN(C)c1ccc2[nH]c(Cl)c(/C=C3/C(=O)N(C)c4cc5c(cc43)/C(=C\c3c(Cl)[nH]c4ccc(N(C)C)cc34)C(=O)N5C)c2c1	–	–	–	–	–	–	–	–	14.5	4.17	10.72	9.77	27.54	7.08	17	18.2	–	–	–	–
COc1ccc2[nH]c(Cl)c(/C=C3/C(=O)N(C)c4cc5c(cc43)/C(=C\c3c(Cl)[nH]c4ccc(OC)cc34)C(=O)N5C)c2c1	4.9	6.31	4.47	4.69	4.9	4.07	4.68	6.17	2.04	3.16	1.95	1.78	2.04	1.74	2.24	1.78	11.75	89.1	12.59	21.88
O=C1Nc2ccc(Cl)cc2/C1=C\c1ccc2ccc3ccc(/C=C4/C(=O)Nc5ccc(Cl)cc54)nc3c2n1	18.2	29.5	17.38	29.5	11.5	9.33	7.41	83.18	2.63	3.09	2.45	2.29	2.19	2.15	3.09	2.57	31.62	–	69.18	–
COc1ccc2c(c1)/C(=C\c1ccc3ccc4ccc(/C=C5/C(=O)N(C)c6ccc(OC)cc65)nc4c3n1)C(=O)N2C	12.88	18.6	5.89	28.2	4.79	17.78	6.31	56.23	2.63	3.09	2.57	2.34	2.14	3.16	3.16	2.57	13.49	–	89.13	64.57
